Source: PubChem BioAssay
Calls of active or inactive are those of the source.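 How the source made its calls, unless noted: active means visual image review flags a hit and inhibition of aggregation exceeds 20%; inconclusive means visual hit but inhibition at or below 20%; inactive means no hit on visual image review.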

Tests used:
[1] = inhibitors of TNFa-induced NFkB p65 translocation, primary screen, imaging, HUVEC, MLSMR starter and 10KST1 sets (AID 438;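 active means inhibition above 20% together with a positive visual image hit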;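 further: compound added about 3h40 before a 20 min TNFalpha stimulation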;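 on inhibition: signal is the nuclear over cytoplasmic p65 intensity ratio per well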); conditions: HUVEC TNFa-induced p65 nuclear translocation; cell count: measured here: nuclei count (cytotoxicity indicator), at 2.08 µM; inhibition: at 2 µM, stronger effect = higher value, 0% TNFa-plus-vehicle, 100% no-TNFa wells
[2] = reduction of polyQ htt aggregates in cells – imaging, exon1htt(103Q)mCFP cells, high-content imaging, primary screen (AID 483); conditions: exon1htt(103Q)mCFP cell line, aggregate imaging, at 2 µM; inhibition of aggregation: stronger effect = higher value; nuclei count: measured here: cell count, toxicity;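 further: compound exposure lasted 3 days before fixation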;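 on nuclei count: percent of the per-plate median nuclei count of sample wells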
[3] = endothelial E-selectin expression blockers – imaging, HUVEC, immunofluorescence, MLSMR starter and 10KST1 sets, primary screen (AID 487;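 active means visually confirmed hit in the image check and inhibition above 20%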;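 on inhibition: signal is fraction of cell area covered by stained E-selectin grains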;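 on nuclei count: 100% = median nuclei count of all wells on the same plate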); conditions: HUVEC TNFalpha-induced E-selectin immunofluorescence imaging, at 2 µM; inhibition: stronger effect = higher value; nuclei count: measured here: cell number, toxicity
[4] = target: Voltage-gated potassium channel subunit beta-2 (Rattus norvegicus) (UniProt P62483); assay: inhibitors of rat Kvbeta2 reductase activity – biochemical, NADPH fluorescence, primary screen (AID 622;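 active means fluorescence slope higher than the sample average by over 3 SD, cut at about -0.22 in these data, passing the limit was not always enough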;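 further: slope of raw intensity against log time taken from 70 to 1610 s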); conditions: recombinant KvBeta, 4-cyanobenzaldehyde reduction, at 10 µM, stronger effect = higher value
[5] = target: Voltage-gated potassium channel subunit beta-2 (Rattus norvegicus) (UniProt P62483); assay: enhancers of rat Kvbeta2 NADPH turnover – biochemical, NADPH fluorescence, primary screen (AID 623;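 active means NADPH fluorescence slope more negative than the mean of all samples by about 3 SD, 99.7% confidence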;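 further: fluorescence intensity change per second fitted from 20 to 320 s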); conditions: Recombinant KvBeta, NADPH fluorescence decrease slope, 10 min; at 10 µM; stronger effect = lower value
[6] = target: Muscarinic acetylcholine receptor M4 (Homo sapiens) (UniProt P08173); assay: M4-linked GIRK flux change, two-sided – cell-based, HEK293 M4/GIRK, thallium flux, BTC-AM, M4 allosteric agonist project, primary screen (AID 625;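 active means fluorescence slope after compound addition differing from the mean of all tested samples at 99.7% confidence, mostly higher but some lower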;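 further: thallium influx through GIRK channels coupled to M4 in HEK293 cells with BTC-AM dye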); conditions: at 10 µM, actives lie on both sides
Method in brief: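 Material: HEK293 cells with M4 receptor and GIRK channels; Times: cells overnight at 37 °C, BTC-AM loading 1 h, reads 2 min total; Technique: kinetic BTC-AM fluorescence sampled at 1 Hz, 10 s pre-addition baseline; Read-out basis: slope over 15–24 s of trace normalized to starting intensity; Controls: carbachol positive, DMSO negative.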

[7] = blockers of RIG-like receptor reporter activation – cell-based, Sendai virus stimulus, luciferase, 10K MLSCN set, TLR/RLR signaling modifier project, primary screen (AID 602276;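 active means inhibition at or above 50% at 10 µM; inactive means inhibition below 50%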;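 further: firefly luciferase from ISG56 promoter only with Renilla not read in this screen; 0% = Sendai virus plus DMSO and 100% = medium plus DMSO without virus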); conditions: HEK293 RL24 IRF3 luciferase reporter, at 10 µM, stronger effect = higher value
[8] = TLR3 IRF3 reporter activation blockers – cell-based, poly I:C stimulus, luciferase, 10K MLSCN set, primary screen (AID 602277;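 active means inhibition of the reporter signal at or above 50%; inactive means inhibition below 50%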); conditions: HEK293-TLR3 RL24 IRF3 luciferase reporter, at 10 µM, stronger effect = higher value

Sequence of Voltage-gated potassium channel subunit beta-2 (Rattus norvegicus) (P62483 whole entry, looked up): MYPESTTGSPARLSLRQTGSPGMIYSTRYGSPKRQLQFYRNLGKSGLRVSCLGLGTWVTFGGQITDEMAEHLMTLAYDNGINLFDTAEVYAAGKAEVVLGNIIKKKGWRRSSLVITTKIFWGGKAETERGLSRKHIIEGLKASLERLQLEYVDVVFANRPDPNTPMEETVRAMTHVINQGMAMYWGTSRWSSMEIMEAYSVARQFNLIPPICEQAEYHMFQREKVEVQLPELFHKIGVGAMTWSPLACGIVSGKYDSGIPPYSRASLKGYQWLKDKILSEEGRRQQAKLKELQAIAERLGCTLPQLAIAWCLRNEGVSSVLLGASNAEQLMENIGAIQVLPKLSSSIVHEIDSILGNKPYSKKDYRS
Sequence of Muscarinic acetylcholine receptor M4 (Homo sapiens) (P08173 whole entry, looked up): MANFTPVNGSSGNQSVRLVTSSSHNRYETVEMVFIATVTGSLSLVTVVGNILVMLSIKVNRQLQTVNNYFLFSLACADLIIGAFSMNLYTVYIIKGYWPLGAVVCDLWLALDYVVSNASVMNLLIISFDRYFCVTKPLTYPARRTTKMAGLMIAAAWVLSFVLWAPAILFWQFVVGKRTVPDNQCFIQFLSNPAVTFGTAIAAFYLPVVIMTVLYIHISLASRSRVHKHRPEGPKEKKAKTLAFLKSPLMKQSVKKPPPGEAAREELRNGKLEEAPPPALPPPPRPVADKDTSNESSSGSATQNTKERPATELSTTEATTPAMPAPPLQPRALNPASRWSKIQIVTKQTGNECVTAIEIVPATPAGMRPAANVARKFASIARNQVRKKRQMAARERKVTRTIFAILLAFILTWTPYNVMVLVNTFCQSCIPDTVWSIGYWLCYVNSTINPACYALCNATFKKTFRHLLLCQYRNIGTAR

Row | SMILES | cell count [1] | inhibition [1] | inhibition of aggregation [2] | nuclei count [2] | inhibition [3] | nuclei count [3] | fluorescence slope [4] | NADPH fluorescence slope [5] | fluorescence slope [6] | inhibition [7] | inhibition [8]
1 | CCOC(=O)Nc1ccc2c(c1)N(C(=O)CN(CC)CC)c1ccccc1C=C2 | 389 | 3.3% (inactive) | -9.7% (inactive) | 108% | -96.2% (inactive) | 119% | -0.577 (inactive) | -0.000132 (inactive) | 0.00312 (inactive) | 18.3% (inactive) | 26.3% (inactive)
2 | O=C(O)CCc1ccc(-c2cccs2)n1CCC(=O)O | 828 | -2.7% (inactive) | -3.1% (inactive) | 95.6% | -43% (inactive) | 116% | -0.55 (inactive) | -5.2e-05 (inactive) | 0.00465 (inactive) | 14.7% (inactive) | 20.5% (inactive)
3 | CCOC(=O)c1[nH]c(C)c(C(=O)N2CCN(c3ccc(F)cc3)CC2)c1C | 755 | -2.2% (inactive) | -27% (inactive) | 118% | -175% (inactive) | 119% | -0.451 (inactive) | 1.1e-05 (inactive) | 0.00564 (inactive) | 1.11% (inactive) | 8.18% (inactive)
4 | CCOC(=O)C1=C(CC)Nc2ccccc2N=C1NC(=O)Cn1cnc2ccccc2c1=O | 529 | 6.3% (inactive) | 6.9% (inactive) | 117% | -28.7% (inactive) | 123% | -0.534 (inactive) | -4.1e-05 (inactive) | 0.00608 (inactive) | 10.4% (inactive) | 20% (inactive)
5 | CCC(=O)c1ccc(OCCN2CCOCC2)cc1 | 387 | -5.3% (inactive) | -1.8% (inactive) | 107% | -104% (inactive) | 120% | -0.566 (inactive) | -4.5e-05 (inactive) | 0.00623 (inactive) | 6.75% (inactive) | 7.43% (inactive)
6 | COc1ccc(Br)cc1S(=O)(=O)N1CCOCC1 | 336 | 5% (inactive) | -25.8% (inactive) | 119% | -6.1% (inactive) | 113% | -0.462 (inactive) | -3.5e-05 (inactive) | 0.00557 (inactive) | 17.4% (inactive) | 16.5% (inactive)
7 | Cc1sc2c(c1C)CN(C1CC(C)(C)NC(C)(C)C1)CN2C(=O)c1ccco1 | 307 | 10.6% (inactive) | 2% (inactive) | 91.5% | -5% (inactive) | 105% | -0.377 (inactive) | -2.6e-05 (inactive) | 0.00444 (inactive) | -1.32% (inactive) | -7.67% (inactive)
8 | CCOC(=O)N1CCN(C(=O)C2CC(=O)N(Cc3ccc(OC)cc3)C2)CC1 (stereo not drawn) | 607 | -14.6% (inactive) | -1.6% (inactive) | 112% | -28.6% (inactive) | 111% | -0.566 (inactive) | -1e-05 (inactive) | 0.0052 (inactive) | 13.3% (inactive) | 18.5% (inactive)
9 | OCCn1c(CSc2nnc(-c3ccco3)n2-c2ccccc2)nc2ccc(Cl)cc21 | 724 | 10.5% (inactive) | 6.6% (inactive) | 78.4% | 14.6% (inactive) | 90.8% | -0.574 (inactive) | -3.2e-05 (inactive) | 0.00847 (inactive) | 9.6% (inactive) | 24.7% (inactive)
10 | CCOC(=O)C1CCCN(C(=O)c2cccs2)C1 (stereo not drawn) | 330 | 3.3% (inactive) | 13.3% (inactive) | 110% | 22% (inactive) | 104% | -0.456 (inactive) | -5e-05 (inactive) | 0.0055 (inactive) | 12.8% (inactive) | 3.43% (inactive)
11 | CNC(=O)CSc1nnc(-c2cc(C)cc(C)c2)o1 | 669 | -5% (inactive) | 0.4% (inactive) | 123% | -34.6% (inactive) | 124% | -0.547 (inactive) | -3.9e-05 (inactive) | 0.00519 (inactive) | 4.57% (inactive) | -12.1% (inactive)
12 | CCN(Cc1nc2cc(OC)c(OC)cc2c(=O)[nH]1)C(=O)c1ccc(S(=O)(=O)N(C)C)cc1 | 311 | 11.1% (inactive) | -0.9% (inactive) | 119% | 14.8% (inactive) | 89.6% | -0.399 (inactive) | -0.000108 (inactive) | 0.00948 (inactive) | 13.8% (inactive) | 28.7% (inactive)
13 | COCCN(C(=O)Cn1nnc2ccccc21)C(C(=O)NC1CCCC1)c1cc(OC)ccc1OC (stereo not drawn) | 323 | 9% (inactive) | 7.8% (inactive) | 105% | -246% (inactive) | 112% | -0.491 (inactive) | 0.0001 (inactive) | 0.00575 (inactive) | 2.22% (inactive) | 8.36% (inactive)
14 | CC(C)(C)OC(=O)N1CCC(C(=O)N2CCCCCC2)CC1 | 383 | 4.6% (inactive) | 0.1% (inactive) | 90% | -36.8% (inactive) | 97% | -0.529 (inactive) | -8e-05 (inactive) | 0.00575 (inactive) | 7.78% (inactive) | 11.9% (inactive)
15 | CC(=O)c1cccc(NC(=O)N2C3CCC2CC(O)(c2cccnc2)C3)c1 (stereo not drawn) | 602 | 9.7% (inactive) | -21.4% (inactive) | 104% | -27.6% (inactive) | 106% | -0.259 (inactive) | 3.9e-06 (inactive) | 0.0059 (inactive) | -7.02% (inactive) | 16.5% (inactive)
16 | COc1ccc(NC(=O)N2CCC(O)(c3cccnc3)CC2)c(OC)c1 | 643 | -6.3% (inactive) | 13% (inactive) | 88.6% | -161% (inactive) | 145% | -0.558 (inactive) | -3.4e-05 (inactive) | 0.00818 (inactive) | 10.9% (inactive) | 12.7% (inactive)
17 | CCC(=O)N1CCNC(=O)C1CC(=O)Nc1ccc(C)c(Cl)c1 (stereo not drawn) | 258 | 3.7% (inactive) | -13.9% (inactive) | 102% | -40.7% (inactive) | 88.8% | -0.56 (inactive) | 1.7e-05 (inactive) | 0.00516 (inactive) | -5.01% (inactive) | -2.47% (inactive)
18 | CCOc1ccccc1C1CC(=O)NC(SCC)=C1C#N (stereo not drawn) | 465 | -13% (inactive) | 18.7% (inactive) | 84.4% | -10% (inactive) | 130% | -0.326 (inactive) | -7.3e-05 (inactive) | 0.00457 (inactive) | 9.15% (inactive) | 17.5% (inactive)
19 | COc1ccc(C(NC(=O)c2ccco2)c2ccc(OC)c(OC)c2)cc1 (stereo not drawn) | 373 | 27.4% (active) | -4.2% (inactive) | 104% | -24.8% (inactive) | 114% | -0.326 (inactive) | -6.7e-05 (inactive) | 0.00496 (inactive) | 6.11% (inactive) | 18.1% (inactive)
20 | Cc1occc1-c1nnc(SCC(=O)NCC2CCCO2)n1C (stereo not drawn) | 687 | -0.3% (inactive) | -23% (inactive) | 120% | 40.7% (inactive) | 95% | -0.521 (inactive) | 0.00013 (inactive) | 0.0055 (inactive) | 16.7% (inactive) | 10.3% (inactive)
21 | CC(NO)C(C)(C)NO (stereo not drawn) | 331 | 4.4% (inactive) | -7.5% (inactive) | 101% | -18.8% (inactive) | 126% | -0.493 (inactive) | 9e-05 (inactive) | 0.00819 (inactive) | 3.35% (inactive) | 10.7% (inactive)
22 | O=C(N1CCN(Cc2ccccc2)CC1)C12CC3CC(CC(C3)C1)C2 | 530 | -4.3% (inactive) | 2% (inactive) | 88.3% | -15.4% (inactive) | 92.7% | -0.327 (inactive) | -4.6e-05 (inactive) | 0.00533 (inactive) | 17% (inactive) | 8.52% (inactive)
23 | COCCn1c(=NC(=O)CSC(C)=O)sc2cc(F)ccc21 | 426 | -6.2% (inactive) | 33.6% (inactive) | 93.7% | -22% (inactive) | 106% | -0.379 (inactive) | 4.1e-05 (inactive) | 0.00556 (inactive) | 13.7% (inactive) | 22.7% (inactive)
24 | CCOc1nc(-c2ccccc2)ccc1-c1noc(-c2cccnc2)n1 | 233 | 8.4% (inactive) | -0.3% (inactive) | 99.4% | 29.6% (inactive) | 91.1% | -0.427 (inactive) | -0.000244 (inactive) | 0.00434 (inactive) | -14.5% (inactive) | -16% (inactive)
25 | CN(C)C=Nc1nonc1N | 429 | 9% (inactive) | -2% (inactive) | 105% | 24.6% (inactive) | 99.3% | -0.584 (inactive) | -7.3e-05 (inactive) | 0.00382 (inactive) | 18% (inactive) | 21% (inactive)
26 | Cc1ccc(-c2nnn(CC(=O)N(CC3CCCO3)C(C(=O)NC(C)(C)C)c3ccc(F)cc3)n2)o1 (stereo not drawn) | 415 | 5.7% (inactive) | 3.4% (inactive) | 112% | -64% (inactive) | 118% | -0.563 (inactive) | -3.8e-05 (inactive) | 0.00486 (inactive) | 9.86% (inactive) | 15.3% (inactive)
27 | Cn1c(-c2ccccc2)c(CCO)c2ccccc21 | 578 | 13.7% (inactive) | -2.6% (inactive) | 88.3% | -60.6% (inactive) | 152% | -0.559 (inactive) | -3.6e-05 (inactive) | 0.00569 (inactive) | 6.84% (inactive) | 6.66% (inactive)
28 | CC(=O)Nc1ccc(S(=O)(=O)n2nc(C)cc2C)cc1 | 495 | -20.7% (inactive) | -16.2% (inactive) | 108% | -163% (inactive) | 105% | -0.546 (inactive) | -0.000136 (inactive) | 0.00409 (inactive) | 10% (inactive) | 7.63% (inactive)
